This note sets out measurements from ChEMBL document CHEMBL3414483, “New heterocyclic hybrids of pyrazole and its bioisosteres: design, synthesis and biological evaluation as dual acting antimalarial-antileishmanial agents” (Eur J Med Chem, 2015).

For data set [1], the system named is Plasmodium berghei. Description: Antimalarial activity against Plasmodium berghei str. ANKA infected in Swiss albino mouse assessed as supression of parasitemia at 0.048 mmol/kg/day, po qd for 3 days by microscopic analysis relative to control. In kind it is functional. The essentials: (§1)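 Four-day suppressive test. Mice were infected iv on day 0 with 0.2 ml of 2 × 10^7 P. berghei ANKA-parasitized erythrocytes from a donor mouse, diluted in saline. From 2 h post-infection they were dosed orally at 0.048 mmol/kg/day for days 0–3, five mice per group. The vehicle was 7% Tween and 3% ethanol in water. On day 4, Giemsa smears were scored over 5 fields of about 100 RBC each. Suppression was calculated relative to the vehicle group, taken as 100%.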

In data set [2] the test system is Leishmania aethiopica. The data set is described as follows: Antileishmanial activity against promastigote stage of Leishmania aethiopica after 24 hrs by alamar blue staining-based […]. In kind it is functional, organism-based. The essentials: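 L. aethiopica promastigotes, 3 × 10^6 per well, given compounds from DMSO stocks in three-fold dilutions at 10 to 0.04 µg/ml (final DMSO ≤0.1%), in duplicate, at room temperature (21 ± 1 °C). Alamar blue (resazurin) was added after 24 h and absorbance read 48 h later at 540 and 630 nm. Negative control was parasites, medium and DMSO.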

Data set [3] relates to Leishmania aethiopica. The data set is described as follows: Antileishmanial activity against amastigote stage of Leishmania aethiopica after 72 hrs by resazurin staining-based fluorescence assay. It counts as functional, organism-based. The procedure, abridged: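 Axenic L. aethiopica amastigotes (50 µl of 2 × 10^7 cells/ml) exposed to serial dilutions at final 0.04–10 µg/ml for 72 h at 31 °C, humidified, 5% CO₂. Resazurin was added at 68 h and fluorescence read at 72 h (ex 530/em 590 nm). EC50 from sigmoidal dose–response fits, mean ± SD of triplicate experiments run in duplicate. Controls were medium alone and 1% DMSO.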
(In general: Alamar Blue is a resazurin reagent that responds to reducing activity.)

Another data set relates to Plasmodium falciparum. Description: Antiplasmodial activity against chloroquine-resistant Plasmodium falciparum RKL9 infected in human RBC assessed as effect on schizont maturation after 24 hrs by Geimsa staining-based assay. It counts as functional, organism-based. Particulars: RKL9, 24 h. The essentials: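 P. falciparum RKL9 in continuous culture in human B(+) RBC, parasitemia adjusted to 1-1.5%, RPMI 1640 with 10% AB(+) serum. Two-fold serial dilutions, compounds in ethanol (final ≤0.5%), 24 h at 37 °C, duplicate wells. Schizonts per 100 asexual parasites counted on Giemsa smears; % schizont maturation inhibition = (1 − Nt/Nc) × 100.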

Data set [4] concerns Plasmodium berghei. The data set is described as follows: Antimalarial activity against Plasmodium berghei str. ANKA infected in Swiss albino mouse assessed as survival at 0.048 mmol/kg/day, po qd for 3 days by microscopic analysis relative to control. It counts as functional. The procedure, abridged:
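P. berghei ANKA infected mice, 4-day suppressive test. Day 0: 0.2 ml of 2 x 10^7 parasitized erythrocytes given i.v. (donor blood, 20-30% parasitemia, diluted in saline). Oral dosing at 0.048 mmol/kg/day from 2 h post-infection, then days 1-3 at 24 h intervals. Vehicle 7% Tween, 3% ethanol in water. Five mice/group. Survival time recorded per mouse; mean compared with vehicle group.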

Data set [5] in a line: Toxicity in po dosed mouse. Particulars: in vivo. It counts as organism-based. The procedure, abridged:
(§2)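 Male mice (26-32 g), six per group, fasted overnight and weighed. Compounds given orally as suspension in 1% gum acacia at 25, 50, 100, 200 and 300 mg/kg/day; vehicle control at up to 1 ml/100 g. Mortality recorded after 24 h; weight and deaths followed over 3 days post-dosing.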

Data set [6] concerns Mus musculus. The data set is described as follows: Toxicity in mouse up to 100 mg/kg administered via parenteral route. Conditions: in vivo. Also noted: dose 100 mg/kg. In kind it is organism-based. The essentials: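 Groups of six mice received intraperitoneal doses of 10, 25, 50, 75 and 100 mg/kg, with propylene glycol as the vehicle control.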
Data set [7] relates to Mus musculus. The data set is described as follows: Toxicity in mouse assessed as change in weight at 25 to 300 mg/kg, po measured for 3 days. In kind it is organism-based. Also noted: dose 25-300 mg/kg, route oral. Particulars: in vivo, 72 h. The procedure, abridged:
as §2

Data set [8] deals with Plasmodium berghei. Description: Antimalarial activity against Plasmodium berghei str. ANKA infected in Swiss albino mouse assessed as parasitemia at 0.048 mmol/kg/day, po qd […] by microscopic analysis relative to control. In kind it is functional. The procedure, abridged:
as §1

The subject of data set [9] is Mus musculus. Description: Toxicity in mouse assessed as death at 25 to 300 mg/kg, po measured for 3 days. In kind it is organism-based. More on the design: dose 25-300 mg/kg, route oral. Particulars: in vivo, 72 h. The essentials:
as §2

Data set [10] has as its system Leishmania aethiopica. The data set is described as follows: Ratio of amphotericin IC50 to compound IC50 for promastigote stage of Leishmania aethiopica. It counts as functional.
Data set [11] concerns Leishmania aethiopica. The data set is described as follows: Ratio of miltefosine IC50 to compound IC50 for promastigote stage of Leishmania aethiopica. In kind it is functional.

In brackets after ≈: the same amount, converted by molar mass.

On to `O=[N+]([O-])c1ccc(-c2nn(-c3ccc(Br)cc3)cc2/C=N/NC(=S)Nc2ccccc2)cc1`, for which the Activity with Plasmodium berghei [1] is reported as 94.19%; in the data set on Mus musculus [6], “Non-toxic”; in the data set on Mus musculus [7], “Non-toxic”; in the data set on Plasmodium berghei [8], 5%; in the data set with Mus musculus [9], “Non-toxic”. For the same molecule, the concentration for half-maximal inhibition (IC50) (usually the concentration that gives 50% inhibition) in the data set on Leishmania aethiopica [2] stood at 0.0214 µg/mL (≈ 0.041 µM); in the data set with Leishmania aethiopica [3], 0.21 µg/mL (≈ 0.403 µM); with Plasmodium falciparum it was 0.0384 µM. For the same molecule, the Survival in the data set with Plasmodium berghei [4] came out at 14.84 days. Moreover, the MTD in [5] turned out to be 300 mg/kg.
With `CC(=O)N1N=C(c2ccccc2)CC1c1cn(-c2ccc(Br)cc2)nc1-c1ccc(C)cc1` (stereo unspecified), the Activity with Plasmodium berghei [1] is 96.51%; in the data set with Mus musculus [6], “Non-toxic”; with Mus musculus [7], “Non-toxic”; in the data set on Plasmodium berghei [8] it was 3%; with Mus musculus [9], “Non-toxic”. In addition, the concentration for half-maximal inhibition (IC50) in the data set on Leishmania aethiopica [2] is 3.02 µg/mL (≈ 6.05 µM); in the data set on Leishmania aethiopica [3] it was 2.77 µg/mL (≈ 5.55 µM); in the data set on Plasmodium falciparum it was 0.0368 µM. Also, the Survival in the data set on Plasmodium berghei [4] was 16.4 days. Besides, in data set [5], the MTD stood at 300 mg/kg.
Take `Cc1ccc(-n2cc(/C=N/NC(=S)Nc3ccccc3)c(-c3ccc([N+](=O)[O-])cc3)n2)cc1`: the Activity with Plasmodium berghei [1] is recorded as 94.19%; in the data set with Mus musculus [6], “Non-toxic”; with Mus musculus [7] it was “Non-toxic”; with Plasmodium berghei [8], 5%; in the data set on Mus musculus [9], “Non-toxic”. Besides, the IC50 was found to be 0.0241 µg/mL (≈ 0.0528 µM) with Leishmania aethiopica [2], 0.23 µg/mL (≈ 0.504 µM) in the data set on Leishmania aethiopica [3] and 0.0378 µM in the data set with Plasmodium falciparum. Besides, the Survival with Plasmodium berghei [4] was found to be 14 days. Further, the MTD in [5] came out at 300 mg/kg.
Regarding `CC(=O)N(C1=NN(C(C)=O)C(c2cn(-c3ccc(Br)cc3)nc2-c2ccc([N+](=O)[O-])cc2)S1)c1ccccc1` (stereo unspecified), the Activity is 86.05% with Plasmodium berghei [1]; “Non-toxic” in the data set on Mus musculus [6]; “Non-toxic” with Mus musculus [7]; 12% in the data set with Plasmodium berghei [8]; “Non-toxic” in the data set with Mus musculus [9]. Further, the IC50 in the data set with Leishmania aethiopica [2] was 0.0142 µg/mL (≈ 0.0235 µM); in the data set on Leishmania aethiopica [3], 0.13 µg/mL (≈ 0.215 µM). Besides, the Survival in the data set on Plasmodium berghei [4] turned out to be 16.86 days. This molecule returned an MTD in data set [5] of 300 mg/kg. In addition, the “Ratio IC50” value in the data set with Leishmania aethiopica [10] stood at 3; in the data set with Leishmania aethiopica [11], 225.
With `Cc1ccc(-c2nn(-c3ccc(Br)cc3)cc2/C=N/N=C2/SCC(=O)N2c2ccccc2)cc1`, the Activity in the data set on Plasmodium berghei [1] was 95.35%; in the data set on Mus musculus [6], “Non-toxic”; with Mus musculus [7], “Non-toxic”; in the data set on Plasmodium berghei [8], 4%; in the data set with Mus musculus [9] it was “Non-toxic”. Also, the IC50 with Leishmania aethiopica [2] worked out at 0.0341 µg/mL (≈ 0.0643 µM); with Leishmania aethiopica [3], 0.32 µg/mL (≈ 0.603 µM); with Plasmodium falciparum, 0.0364 µM. Also, in the data set with Plasmodium berghei [4], the Survival was determined as 16.86 days. This molecule gave an MTD in [5] of 300 mg/kg.
As to `Cc1ccc(-n2cc(/C=N/N=C3/SCC(=O)N3c3ccccc3)c(-c3ccc([N+](=O)[O-])cc3)n2)cc1`, the Activity in the data set with Plasmodium berghei [1] is 96.51%; in the data set on Mus musculus [6] it was “Non-toxic”; with Mus musculus [7], “Non-toxic”; with Plasmodium berghei [8], 3%; in the data set with Mus musculus [9], “Non-toxic”. Also, the IC50 in the data set on Leishmania aethiopica [2] turned out to be 0.0201 µg/mL (≈ 0.0405 µM); in the data set on Leishmania aethiopica [3], 0.28 µg/mL (≈ 0.564 µM); in the data set with Plasmodium falciparum it was 0.0402 µM. The Survival in the data set on Plasmodium berghei [4] was 16.62 days. The molecule also had an MTD in [5] of 300 mg/kg.
For `O=[N+]([O-])c1ccc(-c2nn(-c3ccc(Br)cc3)cc2C2CC(c3ccccc3)=NN2)cc1` (stereo unspecified), the Activity in the data set with Plasmodium berghei [1] is on record as 95.35%; in the data set with Mus musculus [6] it was “Non-toxic”; with Mus musculus [7], “Non-toxic”; with Plasmodium berghei [8], 4%; with Mus musculus [9], “Non-toxic”. The values for the IC50 with Leishmania aethiopica [2], in the data set with Leishmania aethiopica [3] and in the data set on Plasmodium falciparum were 2.12 µg/mL (≈ 4.35 µM), 1.11 µg/mL (≈ 2.27 µM) and 0.042 µM, respectively. The Survival in the data set with Plasmodium berghei [4] was found to be 17.6 days. Moreover, in data set [5], the MTD was 300 mg/kg.
As to `O=C1CS/C(=N/N=C/c2cn(-c3ccc(Br)cc3)nc2-c2ccc([N+](=O)[O-])cc2)N1c1ccccc1`, the Activity with Plasmodium berghei [1] is 97.67%; in the data set with Mus musculus [6], “Non-toxic”; in the data set with Mus musculus [7] it was “Non-toxic”; with Plasmodium berghei [8] it was 2%; in the data set with Mus musculus [9], “Non-toxic”. Besides, the IC50 worked out at 0.0224 µg/mL (≈ 0.0399 µM) in the data set on Leishmania aethiopica [2], 0.19 µg/mL (≈ 0.338 µM) in the data set on Leishmania aethiopica [3] and 0.0392 µM in the data set on Plasmodium falciparum. In addition, the Survival in the data set on Plasmodium berghei [4] came to 16.44 days. Moreover, the MTD in [5] came to 300 mg/kg.
In the case of `Cc1ccc(-c2nn(-c3ccc(C)cc3)cc2/C=N/N=c2/scc(-c3ccc(Br)cc3)n2-c2ccccc2)cc1`, the Activity with Plasmodium berghei [1] is reported as 97.67%; with Mus musculus [6] it was “Non-toxic”; with Mus musculus [7], “Non-toxic”; in the data set with Plasmodium berghei [8], 2%; in the data set with Mus musculus [9], “Non-toxic”. The IC50 in the data set on Leishmania aethiopica [2] worked out at 0.0311 µg/mL (≈ 0.0514 µM); in the data set on Leishmania aethiopica [3], 0.3 µg/mL (≈ 0.496 µM); in the data set on Plasmodium falciparum, 0.0418 µM. In addition, the Survival in the data set on Plasmodium berghei [4] was determined as 16.84 days. Further, in data set [5], the MTD was determined as 300 mg/kg.
With `O=C(/C=C/c1cn(-c2ccc(Br)cc2)nc1-c1ccc([N+](=O)[O-])cc1)c1ccccc1`, the Activity is 96.51% with Plasmodium berghei [1]; “Non-toxic” in the data set with Mus musculus [6]; “Non-toxic” with Mus musculus [7]; 3% with Plasmodium berghei [8]; “Non-toxic” in the data set on Mus musculus [9]. Also, the IC50 with Leishmania aethiopica [2] was found to be 1.08 µg/mL (≈ 2.28 µM); in the data set on Leishmania aethiopica [3], 1.22 µg/mL (≈ 2.57 µM); in the data set with Plasmodium falciparum, 0.0388 µM. Moreover, the Survival in the data set with Plasmodium berghei [4] is 16.22 days. The MTD in data set [5] is 300 mg/kg.
As for `Cc1ccc(-c2nn(-c3ccc(C)cc3)cc2C2CC(c3ccccc3)=NN2c2ccccc2)cc1` (stereo unspecified), the Activity with Plasmodium berghei [1] was found to be 69.77%; with Plasmodium berghei [8] it was 26%. Besides, the IC50 in the data set on Leishmania aethiopica [2] came to 3.09 µg/mL (≈ 6.59 µM); in the data set on Leishmania aethiopica [3] it was 1.78 µg/mL (≈ 3.8 µM). The Survival with Plasmodium berghei [4] is 10.82 days.
On the same counts, the results for `CC(=O)N1N=C(c2ccccc2)CC1c1cn(-c2ccc(C)cc2)nc1-c1ccc(C)cc1` (stereo unspecified) are 79.07%, 18%, 3.05 µg/mL (≈ 7.01 µM), 2.31 µg/mL (≈ 5.32 µM) and 10.08 days.
